As usually defined, the IC50 is the concentration at which inhibition is half-maximal. Higher therefore signals lower potency.

The structures appear in SMILES notation. Calls of active or inactive are those of the source. No cut-off for these calls is given here.

Assay type in all cases: functional, cell-based
One test relates to A549. As to the kind of experiment: Antiproliferative activity against human A549 cells after 72 hrs by MTT assay. The settings on record: for IC50: A549, 72 h. In outline:
(§1)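 Human tumour lines HGC-27 (stomach), A-549 (lung), HeLa (cervical) and MV4-11 (leukemia) tested in a standard MTT assay, with taxol as positive control. Each assay repeated more than three times. IC50 calculated by the Reed and Muench method, reported as mean ± SD.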
On the technique in general: Tetrazolium assays rely on reduction of a dye to a coloured formazan, in cell work by metabolically active cells.

In the next test the test system is HGC-27. As to the kind of experiment: Antiproliferative activity against human HGC27 cells after 72 hrs by MTT assay. The following applies: for IC50: HGC-27, 72 h. In outline: as §1
The next test has as its system HeLa. Nature of the test: Antiproliferative activity against human HeLa cells after 72 hrs by MTT assay. In outline: as §1
In another test the test system is MV4-11. Nature of the test: Antiproliferative activity against human MV411 cells after 72 hrs by MTT assay. The settings on record: for IC50: MV4-11, 72 h. In outline:
as §1

Consider `C=C1[C@H]2[C@@H](/C(=C/C)C(=O)[C@H]2OC(=O)C(C)CC)[C@H]([C@@]2(C)CO2)[C@@H](OC(=O)C(C)CC)[C@H]1OC(=O)/C=C(\C)CC` (some centres not stated), for which the result in the test with A549, with HGC-27, in the test with HeLa and with MV4-11 was inactive.
Regarding `C=C(C)[C@@H]1C[C@@]2(C)C(=CC1=O)CC[C@@H](O)[C@@H]2C`, the result in the test on A549, in the test on HGC-27, with HeLa and in the test on MV4-11 was inactive.
Consider `C=C1[C@H]2[C@H]([C@H]([C@@]3(C)CO3)[C@@H](OC(=O)/C(C)=C\C)[C@H]1OC(=O)/C=C(\C)CC)[C@@H](CC)C(=O)[C@H]2OC(=O)C(C)CC` (some centres not stated), for which the result in the test with A549, in the test on HGC-27, with HeLa and in the test with MV4-11 was inactive.
`C=C(C)[C@@H]1C[C@@]2(C)C(=CC1=O)CC[C@@H](OC(=O)/C(C)=C\C)[C@@H]2C`: the result in the test on A549, in the test with HGC-27, in the test with HeLa and in the test with MV4-11 was inactive.
As for `C=C1[C@@H]2[C@H](OC(=O)C(C)CC)[C@H](OC(C)=O)[C@H]([C@@H](C)OC(=O)C[C@@H](C)O)[C@H]2[C@H]([C@@]2(C)CO2)[C@@H](OC(=O)/C(C)=C\C)[C@H]1OC(=O)/C=C(\C)CC` (some centres not stated), the half-maximal inhibitory concentration (IC50) in the test with A549 was 12.5 µM; with HGC-27 it was 6.1 µM; in the test on HeLa, 8.4 µM; with MV4-11 it was 9 µM.
As to `C=C(C(CC=C(C)C)OC(=O)/C(C)=C\C)[C@@H]1[C@@H](O)[C@@H](OC(=O)/C(C)=C/C)[C@](C)(O)C(=O)[C@H]1OC(C)=O` (some centres not stated), the outcome with A549, in the test with HGC-27, in the test on HeLa and in the test on MV4-11 was inactive.
As for `C=C1[C@H]2[C@@H](/C(=C\C)C(=O)[C@H]2OC(=O)C(C)CC)[C@H]([C@@]2(C)CO2)[C@@H](OC(=O)CC(C)CC)[C@H]1OC(=O)/C=C(\C)CC` (some centres not stated), the result in the test on A549, in the test with HGC-27, in the test on HeLa and in the test on MV4-11 was inactive.
For the compound `C=C(C(CC=C(C)C)OC(=O)/C(C)=C\C)[C@@H]1[C@@H](O)[C@@H]2O[C@]2(C)C(=O)[C@H]1OC(C)=O` (some centres not stated), the result in the test on A549, with HGC-27, with HeLa and with MV4-11 was inactive.
As for `C=C1[C@H]2[C@@H](/C(=C/C)C(=O)[C@H]2OC(=O)C(C)CC)[C@H]([C@@]2(C)CO2)[C@@H](OC(=O)/C(C)=C\C)[C@H]1OC(=O)/C=C(\C)CC` (some centres not stated), the result in the test on A549, in the test on HGC-27, with HeLa and in the test with MV4-11 was inactive.
`C=C1[C@H]2[C@@H](/C(=C/C)C(=O)[C@H]2OC(=O)C(C)CC)[C@H]([C@@]2(C)CO2)[C@@H](OC(=O)CC(C)CC)[C@H]1OC(=O)/C=C(\C)CC` (some centres not stated): the outcome in the test with A549, in the test with HGC-27, in the test with HeLa and in the test with MV4-11 was inactive.
Take `CC(=O)O[C@H]1C(=O)[C@@]2(C)[C@H]([C@H](OC(=O)c3ccccc3)[C@]3(O)C[C@H](OC(=O)[C@H](O)[C@@H](NC(=O)c4ccccc4)c4ccccc4)C(C)=C1C3(C)C)[C@]1(OC(C)=O)CO[C@@H]1C[C@@H]2O` [PACLITAXEL]: the IC50 with A549 was 0.051 µM; in the test with HGC-27 it was 0.028 µM; with HeLa it was 0.046 µM; in the test on MV4-11, 0.017 µM.
As to `C=C(C)[C@@H]1C[C@@]2(C)C(=CC1=O)CC[C@@H](OC(=O)C=C(C)C)[C@@H]2C`, the outcome with A549, with HGC-27, in the test on HeLa and with MV4-11 was inactive.
With `C=C1[C@H]2[C@@H]([C@@H]([C@@H](C)OC)C(=O)[C@H]2OC(=O)C(C)CC)[C@H]([C@@]2(C)CO2)[C@@H](OC(=O)C(C)CC)[C@H]1OC(=O)/C=C(\C)CC` (some centres not stated), the outcome in the test with A549, in the test with HGC-27, with HeLa and in the test on MV4-11 was inactive.
